# Activity calls are given as the source filed them. The calls are words filed in the database; no cut-off is given here.
# Key:
# [1] = tested on: Staphylococcus aureus; experiment: Antibacterial activity against Staphylococcus aureus MTCCB 737 at 30 ug/disc after 48 hrs by disc diffusion method; format: functional; conditions: for zone of inhibition at 30 µg/disc: read-out: IZ
# Procedure, shortened: (§1)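 Compound-impregnated discs were placed on agar plates pre-inoculated with the bacterial strain and incubated at 37 °C. Zones of inhibition around the discs were read at 48 h. Gentamicin served as the standard control, alongside a solvent-only (DMSO) disc.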
# [2] = tested on: Staphylococcus epidermidis; experiment: Antibacterial activity against Staphylococcus epidermidis MTCCB 1824 at 30 ug/disc after 48 hrs by disc diffusion method; format: functional; conditions: for zone of inhibition at 30 µg/disc: read-out: IZ; procedure, shortened: as §1
# [3] = tested on: Pseudomonas aeruginosa; experiment: Antibacterial activity against Pseudomonas aeruginosa MTCCB 741 at 30 ug/disc after 48 hrs by disc diffusion method; format: functional; conditions: for zone of inhibition at 30 µg/disc: read-out: IZ; procedure, shortened: as §1
# [4] = tested on: Escherichia coli; experiment: Antibacterial activity against Escherichia coli MTCCB 1652 at 30 ug/disc after 48 hrs by disc diffusion method; format: functional; conditions: for zone of inhibition at 30 µg/disc: read-out: IZ; procedure, shortened: as §1
# [5] = tested on: Staphylococcus aureus; experiment: Antibacterial activity against Staphylococcus aureus MTCCB 737 after 18-20 hrs by broth dilution method; format: functional
# Procedure, shortened: (§2)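 MIC was found by microbroth dilution in Mueller-Hinton broth with serial two-fold compound dilutions. The inoculum came from a 4–6 h broth culture adjusted to 0.5 McFarland, then diluted in broth to a final 3 × 10⁶ cfu/ml.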
# [6] = tested on: Staphylococcus epidermidis; experiment: Antibacterial activity against Staphylococcus epidermidis MTCCB 1824 after 18-20 hrs by broth dilution method; format: functional; procedure, shortened: as §2
# [7] = tested on: Pseudomonas aeruginosa; experiment: Antibacterial activity against Pseudomonas aeruginosa MTCCB 741 after 18-20 hrs by broth dilution method; format: functional; procedure, shortened: as §2
# [8] = tested on: Escherichia coli; experiment: Antibacterial activity against Escherichia coli MTCCB 1652 after 18-20 hrs by broth dilution method; format: functional; procedure, shortened: as §2
# [9] = tested on: Aspergillus flavus; experiment: Antifungal activity against Aspergillus flavus ITCC 5192 by disc diffusion method; format: functional
# Procedure, shortened: (§3)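 Agar plates inoculated with Aspergillus spores; sterile 5.0 mm filter-paper discs loaded with test compound over a range of 750–1.46 (unit as printed unclear) and placed on the surface. Incubated at 37 °C; zones read at 24, 48 and 96 h. MIC was taken as the lowest concentration giving an inhibition zone of at least 6.0 mm diameter.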
# [10] = tested on: Aspergillus niger; experiment: Antifungal activity against Aspergillus niger ITCC 5405 by disc diffusion method; format: functional; procedure, shortened: as §3
# [11] = tested on: Aspergillus flavus; experiment: Antifungal activity against Aspergillus flavus ITCC 5192 by micro-broth dilution method; format: functional
# [12] = tested on: Aspergillus niger; experiment: Antifungal activity against Aspergillus niger ITCC 5405 by micro-broth dilution method; format: functional
# [13] = tested on: Aspergillus fumigatus; experiment: Antifungal activity against Aspergillus fumigatus ITCC 4517 by micro-broth dilution method; format: functional
# [14] = tested on: Aspergillus flavus; experiment: Antifungal activity against Aspergillus flavus ITCC 5192 by percentage spore germination inhibition method; format: functional
# Procedure, shortened: (§4)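 Compound serially double-diluted in culture medium in 96-well plates, triplicate wells per concentration. Each well inoculated with spore suspension of about 100 ± 5 spores and incubated at 37 °C for 16 h. Germinated and non-germinated spores counted by inverted microscope. MIC90 is the lowest concentration giving >90% inhibition of spore germination.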
# [15] = tested on: Aspergillus niger; experiment: Antifungal activity against Aspergillus niger ITCC 5405 by percentage spore germination inhibition method; format: functional; procedure, shortened: as §4
# [16] = tested on: Aspergillus fumigatus; experiment: Antifungal activity against Aspergillus fumigatus ITCC 4517 by percentage spore germination inhibition method; format: functional; procedure, shortened: as §4
# [17] = tested on: HeLa; experiment: Cytotoxicity against Hela cells at 30 ug after 48 hrs by MTT assay relative to gentamicin; format: functional, Homo sapiens
# Procedure, shortened: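 HeLa cells were grown in DMEM with 10% heat-inactivated FBS and penicillin-streptomycin at 37 °C, 5% CO₂, seeded at 8 × 10³ cells/well and allowed 16 h to adhere. They were exposed to compound in serum-free DMEM for 4 h, then kept 48 h in growth medium. MTT was added for 2 h, formazan was dissolved in isopropanol/0.06 M HCl/0.5% SDS, and A540 was read. Viability is % of untreated cells, with gentamicin as comparator.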
# [18] = tested on: Aspergillus fumigatus; experiment: Antifungal activity against Aspergillus fumigatus ITCC 4517 by disc diffusion method; format: functional; procedure, shortened: as §3
Molecule,zone of inhibition at 30 µg/disc [1],zone of inhibition at 30 µg/disc [2],zone of inhibition at 30 µg/disc [3],zone of inhibition at 30 µg/disc [4],MIC [5],MIC [6],MIC [7],MIC [8],Activity [10],Activity [12],Activity [15],MIC [11],MIC [13],MIC [14],MIC [16],further results
N#CCN1CCN(Cc2ccccc2)CC1,18 mm,10 mm,13 mm,9 mm,19.5 µg/mL,310 µg/mL,156 µg/mL,625 µg/mL,inactive,inactive,inactive,–,–,–,–,Activity [9]: inactive; Activity [11]: inactive; Activity [13]: inactive; Activity [14]: inactive
N#CCCN1CCN(c2ccccc2)CC1,13 mm,12 mm,9 mm,12 mm,156 µg/mL,156 µg/mL,625 µg/mL,156 µg/mL,–,–,–,500 µg/mL,250 µg/mL,250 µg/mL,250 µg/mL,MIC [12]: 500 µg/mL; MIC [15]: 250 µg/mL; Activity [17]: 60%
COc1ccccc1N1CCN(CC#N)CC1,9 mm,8 mm,8 mm,10 mm,625 µg/mL,625 µg/mL,625 µg/mL,310 µg/mL,–,–,–,–,–,–,–,–
N#CCCN1CCN(CCO)CC1,18 mm,11 mm,15 mm,15 mm,19.5 µg/mL,310 µg/mL,39.1 µg/mL,39.1 µg/mL,inactive,inactive,inactive,–,–,–,–,Activity [9]: inactive; Activity [18]: inactive; Activity [11]: inactive; Activity [13]: inactive; Activity [14]: inactive; Activity [16]: inactive; Activity [17]: 60%
CN1CCN(CCC#N)CC1,10 mm,11 mm,19 mm,18 mm,310 µg/mL,156 µg/mL,19.5 µg/mL,39.1 µg/mL,inactive,inactive,inactive,–,–,–,–,Activity [9]: inactive; Activity [18]: inactive; Activity [11]: inactive; Activity [13]: inactive; Activity [14]: inactive; Activity [16]: inactive
N#CCCN1CCN(CCC#N)CC1,11 mm,9 mm,11 mm,10 mm,310 µg/mL,625 µg/mL,156 µg/mL,625 µg/mL,inactive,inactive,inactive,–,–,–,–,Activity [9]: inactive; Activity [18]: inactive; Activity [11]: inactive; Activity [13]: inactive; Activity [14]: inactive
CN1CCN(CC#N)CC1,12 mm,8 mm,9 mm,12 mm,310 µg/mL,625 µg/mL,625 µg/mL,310 µg/mL,–,–,–,500 µg/mL,500 µg/mL,250 µg/mL,500 µg/mL,MIC [9]: 93.8 µg/disc; MIC [10]: 93.7 µg/disc; MIC [12]: 500 µg/mL; MIC [15]: 250 µg/mL
N#CCN1CCN(c2ccccc2)CC1,10 mm,12 mm,13 mm,9 mm,310 µg/mL,156 µg/mL,156 µg/mL,310 µg/mL,–,–,–,500 µg/mL,500 µg/mL,500 µg/mL,250 µg/mL,MIC [12]: 500 µg/mL; MIC [15]: 250 µg/mL; Activity [17]: >95%
N#CCCN1CCN(Cc2ccccc2)CC1,–,–,–,–,–,–,–,–,–,–,–,–,–,–,–,Activity [1]: inactive; Activity [2]: inactive; Activity [3]: inactive; Activity [5]: inactive; Activity [6]: inactive; Activity [7]: inactive
C[C@@H]1[C@H](O)[C@@H](C)/C=C/C=C/C=C/C=C/C=C/C=C/C=C/[C@H](O[C@@H]2O[C@H](C)[C@@H](O)[C@H](N)[C@@H]2O)C[C@@H]2O[C@](O)(C[C@@H](O)C[C@@H](O)[C@H](O)CC[C@@H](O)C[C@@H](O)CC(=O)O[C@H]1C)C[C@H](O)[C@H]2C(=O)O [AMPHOTERICIN B],–,–,–,–,–,–,–,–,–,–,–,5 µg/mL,5 µg/mL,5 µg/mL,5 µg/mL,MIC [9]: 2.5 µg/disc; MIC [10]: 2.5 µg/disc; MIC [18]: 2.5 µg/disc; MIC [12]: 5 µg/mL; MIC [15]: 5 µg/mL
COc1ccccc1N1CCN(CCC#N)CC1,12 mm,9 mm,9 mm,11 mm,156 µg/mL,625 µg/mL,625 µg/mL,156 µg/mL,inactive,inactive,inactive,1000 µg/mL,500 µg/mL,500 µg/mL,500 µg/mL,–
N#CCN1CCN(c2ccccc2[N+](=O)[O-])CC1,–,–,–,–,–,–,–,–,–,–,–,–,–,–,–,Activity [1]: inactive; Activity [2]: inactive; Activity [3]: inactive; Activity [5]: inactive; Activity [6]: inactive; Activity [7]: inactive; Activity [17]: 60%
GENTAMICIN,–,–,–,–,9.8 µg/mL,19.5 µg/mL,19.5 µg/mL,19.5 µg/mL,–,–,–,–,–,–,–,inhibition zone (IZ) [1]: 20 mm; inhibition zone (IZ) [2]: 18 mm; inhibition zone (IZ) [3]: 19 mm; inhibition zone (IZ) [4]: 18 mm
N#CCCN1CCNCC1,–,–,–,–,–,–,–,–,–,–,–,–,–,–,–,Activity [1]: inactive; Activity [2]: inactive; Activity [3]: inactive; Activity [5]: inactive; Activity [6]: inactive; Activity [7]: inactive

# — ChEMBL document CHEMBL1143797, “Synthesis, characterization and in vitro biological studies of novel cyano derivatives of N-alkyl and N-aryl piperazine” (2007)
